From ChEMBL document CHEMBL1153504, “Short-acting 5-(trifluoromethyl)pyrido[4,3-d]pyrimidin-4(3H)-one derivatives as orally-active calcium-sensing receptor antagonists” (Bioorg Med Chem Lett, 2009)
Active and inactive are the calls of the source. The rule behind the calls is not given here.

Assays:
[1] = Antagonist activity at human calcium receptor expressed in HEK293 cells assessed as inhibition of extracellular calcium-induced release of intracellular calcium strores into cytosol by FLIPR assay; type: functional, cell-based
[2] = Half life in human; type: ADME, organism-based; details: in vivo
[3] = biological target: Voltage-gated inwardly rectifying potassium channel KCNH2 (Homo sapiens, UniProt Q12809); experiment: Inhibition of human ERG
Chain of Voltage-gated inwardly rectifying potassium channel KCNH2 (Q12809 whole entry): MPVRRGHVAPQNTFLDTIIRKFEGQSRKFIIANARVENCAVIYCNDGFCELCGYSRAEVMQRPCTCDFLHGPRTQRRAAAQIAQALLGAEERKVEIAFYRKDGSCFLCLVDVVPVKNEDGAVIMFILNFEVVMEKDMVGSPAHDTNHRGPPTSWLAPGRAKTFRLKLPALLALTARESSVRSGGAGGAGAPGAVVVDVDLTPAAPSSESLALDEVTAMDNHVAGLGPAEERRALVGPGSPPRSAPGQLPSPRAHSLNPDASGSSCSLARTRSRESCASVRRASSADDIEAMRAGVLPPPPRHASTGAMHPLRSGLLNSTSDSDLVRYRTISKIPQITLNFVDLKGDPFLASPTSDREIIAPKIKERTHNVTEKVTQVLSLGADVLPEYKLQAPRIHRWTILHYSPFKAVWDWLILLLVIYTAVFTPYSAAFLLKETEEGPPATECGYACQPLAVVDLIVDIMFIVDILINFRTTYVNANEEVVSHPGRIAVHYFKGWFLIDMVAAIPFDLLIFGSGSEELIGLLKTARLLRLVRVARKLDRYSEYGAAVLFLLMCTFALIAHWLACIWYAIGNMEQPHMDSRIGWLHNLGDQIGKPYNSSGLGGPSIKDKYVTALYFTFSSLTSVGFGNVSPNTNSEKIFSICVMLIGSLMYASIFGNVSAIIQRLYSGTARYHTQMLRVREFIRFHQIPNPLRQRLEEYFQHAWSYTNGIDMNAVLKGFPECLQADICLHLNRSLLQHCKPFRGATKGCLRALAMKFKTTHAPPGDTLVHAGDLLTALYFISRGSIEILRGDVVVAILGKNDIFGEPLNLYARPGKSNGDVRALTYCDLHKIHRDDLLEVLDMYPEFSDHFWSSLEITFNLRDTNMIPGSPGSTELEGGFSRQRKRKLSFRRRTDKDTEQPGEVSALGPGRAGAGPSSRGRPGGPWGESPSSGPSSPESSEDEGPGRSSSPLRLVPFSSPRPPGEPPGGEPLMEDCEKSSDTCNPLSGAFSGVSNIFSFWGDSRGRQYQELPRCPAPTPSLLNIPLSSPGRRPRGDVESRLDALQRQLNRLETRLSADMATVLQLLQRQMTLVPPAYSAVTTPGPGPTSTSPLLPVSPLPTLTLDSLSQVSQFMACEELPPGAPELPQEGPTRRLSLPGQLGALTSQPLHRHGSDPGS

[4] = test system: Rattus norvegicus; experiment: (§1) Volume of distribution at steady state in Sprague-Dawley rat at 1 mg/kg, iv; type: ADME, organism-based; design: dose 1 mg/kg, route intravenous; details: in vivo
Outline: (§2)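 Male Sprague-Dawley rats, n = 2–5. iv dosing in glycerol formal containing 2% DMSO; po dosing as a spray dried dispersion. Plasma compound levels followed for PK parameters.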

[5] = test system: Rattus norvegicus; experiment: (§3) Terminal half life in Sprague-Dawley rat at 1 mg/kg, iv; type: ADME, organism-based; design: dose 1 mg/kg, route intravenous; details: in vivo; outline: as §2
[6] = Cmax in Sprague-Dawley rat at 1 mg/kg, iv; type: ADME, organism-based; design: dose 1 mg/kg, route intravenous; details: in vivo; outline: as §2
[7] = Tmax in Sprague-Dawley rat at 1 mg/kg, iv; type: ADME, organism-based; design: dose 1 mg/kg, route intravenous; details: in vivo; outline: as §2
[8] = Cmax in Sprague-Dawley rat at 10 mg/kg, po; type: ADME, organism-based; design: dose 10 mg/kg, route oral; details: in vivo; outline: as §2
[9] = AUC in Sprague-Dawley rat at 1 mg/kg, iv; type: ADME, organism-based; design: dose 1 mg/kg, route intravenous; details: plasma; outline: as §2
[10] = as §1; type: ADME, organism-based; design: dose 1 mg/kg, route intravenous; details: Sprague-Dawley, in vivo, read-out: Vdss; outline: as §2
[11] = as §3; type: ADME, organism-based; design: dose 1 mg/kg, route intravenous; details: Sprague-Dawley, in vivo, read-out: beta t1/2 (converted); outline: as §2
[12] = Plasma clearance in Sprague-Dawley rat at 1 mg/kg, iv; type: ADME, organism-based; design: dose 1 mg/kg, route intravenous; outline: as §2
[13] = test system: Rattus norvegicus; experiment: Induction of bone formation in Sprague-Dawley rat assessed as stimulation of PTH level in plasma at dose 10 mg/kg, po by ELISA; type: functional
Outline: (§4)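 Male Sprague-Dawley rats, n = 5/6, given a single iv or po dose. Plasma PTH 1-84 measured by an ELISA specific for full-length rat PTH 1-84. Earliest sampling at ~2 min; comparison against baseline in vehicle-treated animals.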

[14] = test system: Rattus norvegicus; experiment: Induction of bone formation in Sprague-Dawley rat assessed as stimulation of PTH level in plasma at 1 mg/kg, iv after 2 mins by ELISA; type: functional; outline: as §4
[15] = test system: Rattus norvegicus; experiment: Induction of bone formation in Sprague-Dawley rat assessed as sustained elevation of PTH level in plasma at dose 10 mg/kg, po administered for 5 days measured on day 5 by ELISA; type: functional, organism-based; design: dose 10 mg/kg
[16] = species on record: Rattus norvegicus; experiment: Ratio of AUC for 1-aminobenzotriazole led P450 inactivator pretreated Sprague-Dawley rat to AUC for normal Sprague-Dawley rat; type: ADME, organism-based; details: in vivo
[17] = test system: Rattus norvegicus; experiment: Induction of bone formation in Sprague-Dawley rat assessed as transient stimulation of PTH level in plasma at dose 10 mg/kg, po on day 1 by ELISA; type: functional, organism-based; design: dose 10 mg/kg
[18] = species on record: Rattus norvegicus; experiment: Ratio of half life for 1-aminobenzotriazole led P450 inactivator pretreated Sprague-Dawley rat to half life for normal Sprague-Dawley rat; type: ADME, organism-based; details: in vivo
[19] = Plasma clearance in 1-aminobenzotriazole led P450 inactivator pretreated Sprague-Dawley rat at 1 mg/kg, iv; type: ADME, organism-based; design: dose 1 mg/kg, route intravenous
[20] = test system: Rattus norvegicus; experiment: Induction of bone formation in Sprague-Dawley rat assessed as transient stimulation of PTH level in plasma at dose 10 mg/kg, po administered for 5 days measured on day 5 by ELISA; type: functional, organism-based; design: dose 10 mg/kg
[21] = test system: Rattus norvegicus; experiment: Induction of bone formation in Sprague-Dawley rat assessed as stimulation of PTH level in plasma at 1 mg/kg, iv after 2 mins relative by ELISA to basal level; type: functional; outline: as §4

SMILES: CC(=O)Nc1cccnc1-c1nc2ccnc(C(F)(F)F)c2c(=O)n1[C@H](C)Cc1ccccc1
- IC50 [1]: 19 nM

SMILES: Cc1nccc2nc(-c3ccccc3O)n(CCc3ccccc3)c(=O)c12
- IC50 [1]: 2990 nM

SMILES: O=c1c2c(OC3CCC3)nccc2nc(-c2ccccc2O)n1CCc1ccccc1
- IC50 [1]: 435 nM

SMILES: CC(C)(Cc1ccc2ccccc2c1)NC[C@@H](O)COc1cccc(Cl)c1C#N
- half-life [2]: 480 min
- Activity [3]: Active

SMILES: O=c1c2c(C(F)(F)F)nccc2nc(-c2ccccc2O)n1CCc1ccccc1
- IC50 [1]: 50 nM

SMILES: CC(C)Oc1nccc2nc(-c3ccccc3O)n(CCc3ccccc3)c(=O)c12
- IC50 [1]: 224 nM

SMILES: O=c1c2c(N3CCCC3)nccc2nc(-c2ccccc2O)n1CCc1ccccc1
- IC50 [1]: 5320 nM

SMILES: C[C@H](Cc1ccccc1)n1c(-c2ncccc2C(F)(F)F)nc2ccnc(C(F)(F)F)c2c1=O
- Vdss [4]: 2.9 L/kg
- beta t1/2 [5]: 48 min
- Cmax [6]: 100 ng/mL
- Tmax [7]: 78 min
- Cmax [8]: 450 ng/mL
- AUC [9]: 1200 ng·h/mL
- IC50 [1]: 64 nM

SMILES: COc1ccccc1CCn1c(-c2ncccc2O)nc2ccnc(C(F)(F)F)c2c1=O
- IC50 [1]: 76 nM

SMILES: C[C@H](Cc1ccccc1)n1c(-c2ncccc2O)nc2ccnc(C(F)(F)F)c2c1=O
- IC50 [1]: 22 nM

SMILES: O=c1c2c(C(F)(F)F)nccc2nc(-c2cscn2)n1CCc1ccccc1
- IC50 [1]: 656 nM

SMILES: O=c1c2c(C(F)(F)F)nccc2nc(-c2ccccc2Cl)n1CCc1ccccc1
- IC50 [1]: 1070 nM

SMILES: C[C@H](Cc1ccccc1)n1c(-c2cccc(F)c2O)nc2ccnc(C(F)(F)F)c2c1=O
- Vd [10]: 3.6 L/kg
- half-life [11]: 91.8 min
- AUC [9]: 528 ng·h/mL
- clearance [12]: 31.6 mL/min/kg
- IC50 [1]: 25 nM

SMILES: O=c1c2c(Cl)nccc2nc(-c2ccccc2O)n1CCc1ccccc1
- IC50 [1]: 106 nM

SMILES: Cc1cccnc1-c1nc2ccnc(C(F)(F)F)c2c(=O)n1[C@H](C)Cc1ccccc1
- IC50 [1]: 226 nM

SMILES: C[C@H](Cc1ccccc1)n1c(-c2ncccc2Cl)nc2ccnc(C(F)(F)F)c2c1=O
- Vdss [4]: 6 L/kg
- beta t1/2 [5]: 57 min
- AUC [9]: 810 ng·h/mL
- IC50 [1]: 79 nM

SMILES: C[C@@H](Cc1ccccc1)n1c(-c2ccccc2O)nc2ccnc(C(F)(F)F)c2c1=O
- IC50 [1]: 158 nM

SMILES: O=c1c2c(C(F)(F)F)nccc2nc(-c2ncccc2O)n1CCC1CCCCC1
- Vd [10]: 3.2 L/kg
- half-life [11]: 37.2 min
- AUC [9]: 490 ng·h/mL
- clearance [12]: 35.9 mL/min/kg
- IC50 [1]: 36 nM

SMILES: C[C@H](Cc1ccccc1)n1c(-c2cscn2)nc2ccnc(C(F)(F)F)c2c1=O
- IC50 [1]: 216 nM

SMILES: O=c1c2c(C(F)(F)F)nccc2nc(-c2ccccc2O)n1CCc1ccccc1F
- IC50 [1]: 132 nM

SMILES: O=c1c2c(C(F)(F)F)nccc2nc(-c2cccc(F)c2O)n1CCc1ccccc1
- IC50 [1]: 610 nM

SMILES: O=c1c2c(C(F)(F)F)nccc2nc(-c2ncccc2O)n1CCc1ccccc1F
- IC50 [1]: 151 nM

SMILES: C[C@H](Cc1ccccc1)n1c(-c2ccccc2O)nc2ccnc(C(F)(F)F)c2c1=O
- Activity [13]: 620 pg/mL
- Vd [10]: 1.4 L/kg
- half-life [11]: 36 min
- Cmax [6]: 125 ng/mL
- Activity [14]: 921 pg/mL
- Tmax [7]: 30 min
- Activity [15]: inactive
- Ratio [16]: 4
- Cmax [8]: 350 ng/mL
- AUC [9]: 518 ng·h/mL
- clearance [12]: 32.2 mL/min/kg
- Activity [17]: Active
- Ratio [18]: 7
- clearance [19]: 7.8 mL/min/kg
- IC50 [1]: 41 nM
- Activity [20]: Active

SMILES: C[C@H](Cc1ccccc1)n1c(-c2ccccc2Cl)nc2ccnc(C(F)(F)F)c2c1=O
- IC50 [1]: 152 nM

SMILES: C[C@H](Cc1ccc(F)c(F)c1)n1c(-c2ncccc2O)nc2ccnc(C(F)(F)F)c2c1=O
- Activity [13]: 599 pg/mL
- Vd [10]: 8.6 L/kg
- half-life [11]: 234 min
- Cmax [6]: 133 ng/mL
- Activity [14]: 1303 pg/mL
- Tmax [7]: 18 min
- Activity [15]: inactive
- Cmax [8]: 165 ng/mL
- AUC [9]: 364 ng·h/mL
- clearance [12]: 46.5 mL/min/kg
- Activity [17]: Active
- fold change (FC) [21]: 10
- IC50 [1]: 8 nM
- Activity [20]: Active
